Here are results for 11 compounds from ChEMBL document CHEMBL2034857, “Discovery of the macrocycle (9E)-15-(2-(pyrrolidin-1-yl)ethoxy)-7,12,25-trioxa-19,21,24-triaza-tetracyclo[18.3.1.1(2,5).1(14,18)]hexacosa-1(24),2,4,9,14(26),15,17,20,22-nonaene (SB1578), a potent inhibitor of janus kinase 2/fms-like tyrosine kinase-3 (JAK2/FLT3) for the treatment of rheumatoid …” (J Med Chem, 2012).

Data set [1] can be described thus: Kinetic solubility in PBS buffer at pH 7. The class given is physicochemical. Conditions: read-out: Kinetic_solubility.
Data set [2] in a line: Half life in mouse liver microsomes. The class given is ADME, Microsome. In general terms: Liver microsomes are vesicles of endoplasmic reticulum, rich in cytochrome P450 enzymes.
Data set [3] has as its target Cyclin-dependent kinase 2 (Homo sapiens, UniProt P24941). Nature of the data set: Inhibition of recombinant CDK2 using RbING as substrate after 2 hrs by luminometric assay.
Data set [4] in a line: Half life in human liver microsomes. The class given is ADME, Microsome.
For a further data set, the target named is Cytochrome P450 2D6 (Homo sapiens, UniProt P10635). Nature of the data set: Inhibition of CYP2D6 in human liver microsomes using dextromethorphan as substrate by LC-MS/MS analysis. The class given is ADME, Microsome.
For data set [5], the target named is Tyrosine-protein kinase JAK2 (Homo sapiens, UniProt O60674). Kind of data set: Inhibition of recombinant JAK2 using poly(Glu,Ala,Tyr) as substrate after 2 hrs by luminometric assay.
A further data set concerns the target Cytochrome P450 3A4 (Homo sapiens, UniProt P08684). Nature of the data set: Inhibition of CYP3A4 in human liver microsomes using testosterone as substrate by LC-MS/MS analysis. The class given is ADME, Microsome.
The next data set relates to BaF3. Kind of data set: Antiproliferative activity against mouse BAF3 cells expressing JAK2 V617F mutant after 48 hrs by luciferase reporter gene assay. The class given is functional. Conditions: BaF3, 48 h. (In general: A reporter such as luciferase makes a cellular process visible.)
Data set [6] addresses Voltage-gated inwardly rectifying potassium channel KCNH2 (Homo sapiens, UniProt Q12809). Kind of data set: Displacement of dofetilide from human ERG.
The target of data set [7] is Non-receptor tyrosine-protein kinase TYK2 (Homo sapiens, UniProt P29597). Kind of data set: Inhibition of TYK2.
Data set [8] concerns the target T1, Receptor-type tyrosine-protein kinase FLT3 (Homo sapiens, UniProt P36888).
T1 sequence (P36888 whole entry): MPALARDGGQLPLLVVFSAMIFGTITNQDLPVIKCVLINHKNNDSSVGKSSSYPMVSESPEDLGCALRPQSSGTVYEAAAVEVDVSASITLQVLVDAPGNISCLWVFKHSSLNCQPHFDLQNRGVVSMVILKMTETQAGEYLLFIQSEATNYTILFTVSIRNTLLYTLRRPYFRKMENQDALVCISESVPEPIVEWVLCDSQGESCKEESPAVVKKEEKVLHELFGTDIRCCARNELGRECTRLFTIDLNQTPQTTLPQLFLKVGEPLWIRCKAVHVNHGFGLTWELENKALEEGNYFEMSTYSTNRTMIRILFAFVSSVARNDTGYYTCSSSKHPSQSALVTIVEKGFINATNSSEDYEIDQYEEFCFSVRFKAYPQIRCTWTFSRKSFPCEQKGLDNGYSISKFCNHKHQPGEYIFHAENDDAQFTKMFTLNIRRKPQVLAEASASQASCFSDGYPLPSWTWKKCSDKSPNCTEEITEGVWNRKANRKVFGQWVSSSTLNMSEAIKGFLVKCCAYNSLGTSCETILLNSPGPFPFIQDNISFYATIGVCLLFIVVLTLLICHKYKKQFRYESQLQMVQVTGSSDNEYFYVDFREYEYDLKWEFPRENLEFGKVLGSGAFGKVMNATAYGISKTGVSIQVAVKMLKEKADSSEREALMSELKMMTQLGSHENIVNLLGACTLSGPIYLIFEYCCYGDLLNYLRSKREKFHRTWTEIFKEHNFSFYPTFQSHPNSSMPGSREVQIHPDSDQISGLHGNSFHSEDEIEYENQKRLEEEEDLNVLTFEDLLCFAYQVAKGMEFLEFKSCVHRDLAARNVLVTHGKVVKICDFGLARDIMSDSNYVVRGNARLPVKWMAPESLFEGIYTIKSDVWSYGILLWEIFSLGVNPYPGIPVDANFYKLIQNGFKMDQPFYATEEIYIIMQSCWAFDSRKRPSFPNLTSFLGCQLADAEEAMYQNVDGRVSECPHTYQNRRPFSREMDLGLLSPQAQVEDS
Kind of data set: Inhibition of recombinant FLT3 using poly(Glu,Tyr) as substrate after 2 hrs by luminometric assay.

Data set [9] has as its target T2, Tyrosine-protein kinase JAK3 (Homo sapiens, UniProt P52333).
T2 sequence (P52333 whole entry): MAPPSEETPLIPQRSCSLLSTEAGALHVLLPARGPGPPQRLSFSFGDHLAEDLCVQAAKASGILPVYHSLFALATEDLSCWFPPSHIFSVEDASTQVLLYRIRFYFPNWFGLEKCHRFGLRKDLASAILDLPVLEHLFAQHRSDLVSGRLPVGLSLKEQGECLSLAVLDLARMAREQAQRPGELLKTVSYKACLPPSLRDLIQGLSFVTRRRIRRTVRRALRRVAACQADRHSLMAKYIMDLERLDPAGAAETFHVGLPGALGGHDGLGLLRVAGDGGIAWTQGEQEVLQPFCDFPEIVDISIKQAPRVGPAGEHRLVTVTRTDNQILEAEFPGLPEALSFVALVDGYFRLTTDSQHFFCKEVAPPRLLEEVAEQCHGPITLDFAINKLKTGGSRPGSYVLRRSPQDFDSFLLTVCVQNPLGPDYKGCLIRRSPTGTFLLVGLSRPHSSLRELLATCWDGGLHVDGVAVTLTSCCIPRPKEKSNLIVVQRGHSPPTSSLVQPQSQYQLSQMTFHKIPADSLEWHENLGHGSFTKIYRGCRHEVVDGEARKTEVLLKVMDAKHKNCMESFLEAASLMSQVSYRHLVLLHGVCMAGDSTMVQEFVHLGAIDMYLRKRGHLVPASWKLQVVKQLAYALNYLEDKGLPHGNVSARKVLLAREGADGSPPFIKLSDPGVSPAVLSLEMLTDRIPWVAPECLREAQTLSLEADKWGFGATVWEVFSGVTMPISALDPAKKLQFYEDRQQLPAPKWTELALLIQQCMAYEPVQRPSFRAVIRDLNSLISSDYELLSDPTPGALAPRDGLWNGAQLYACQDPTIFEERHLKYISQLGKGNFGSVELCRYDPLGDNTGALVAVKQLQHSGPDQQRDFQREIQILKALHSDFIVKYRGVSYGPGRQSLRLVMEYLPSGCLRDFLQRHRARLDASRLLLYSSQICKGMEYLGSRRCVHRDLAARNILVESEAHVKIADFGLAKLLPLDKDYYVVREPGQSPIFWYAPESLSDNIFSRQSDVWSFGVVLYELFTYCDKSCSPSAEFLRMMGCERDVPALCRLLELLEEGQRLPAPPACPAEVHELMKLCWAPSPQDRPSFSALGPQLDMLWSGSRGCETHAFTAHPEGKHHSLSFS
Kind of data set: Inhibition of recombinant JAK3 using poly(Glu,Ala,Tyr) as substrate after 2 hrs by luminometric assay.

The target in data set [10] is Tyrosine-protein kinase JAK1 (Homo sapiens, UniProt P23458). Kind of data set: Inhibition of recombinant JAK1 using poly(Glu,Ala,Tyr) as substrate after 2 hrs by luminometric assay.
The test system of a further data set is HL-60. Kind of data set: Antiproliferative activity against human HL60 cells expressing FLT3 after 48 hrs by luciferase reporter gene assay. The class given is functional. As to conditions: HL-60, 48 h.
A short description of data set [11]: Selectivity ratio of IC50 for recombinant CDK2 to IC50 for recombinant JAK2.
Data set [12] in a line: Selectivity ratio of IC50 for recombinant JAK3 to IC50 for recombinant JAK2.
Data set [13] relates to Mus musculus. Kind of data set: Antiarthritic activity in po dosed B10/R3 mouse immunized with bovine type2 collagen in Freund's complete adjuvant assessed as inhibition of increase in clinical arthritic scores administered bid for 10 days measured for 10 days. The class given is functional, organism-based.
Data set [14] can be described thus: Selectivity ratio of IC50 for recombinant JAK1 to IC50 for recombinant JAK2.
Data set [15] has as its system Mus musculus. Nature of the data set: Antiarthritic activity in B10/R3 mouse immunized with bovine type2 collagen in Freund's complete adjuvant assessed as inhibition of increase in clinical arthritic scores at 0.1 mg/kg, po administered bid for 10 days measured for 10 days. The class given is functional. As to conditions: B10/R3, 240 h.
Data set [16] in a line: Thermodynamic solubility of the compound at pH 7. The class given is physicochemical. As to conditions: buffer, read-out: Therm_solubility. Put shortly:
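The citrate salt (~5 mg) was made up at 5 mg/mL in pH-buffered solution, in triplicate. It was shaken 24 h at 600 rpm at room temperature, filtered (0.4 μm) and the final pH recorded. The filtrate was diluted in acetonitrile/water (1:1), centrifuged and quantified by HPLC-UV. Two determinations were made on two different batches.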

≈ marks a conversion by molar mass, not a printed value.

Non-receptor tyrosine-protein kinase TYK2, sequence (P29597 whole entry): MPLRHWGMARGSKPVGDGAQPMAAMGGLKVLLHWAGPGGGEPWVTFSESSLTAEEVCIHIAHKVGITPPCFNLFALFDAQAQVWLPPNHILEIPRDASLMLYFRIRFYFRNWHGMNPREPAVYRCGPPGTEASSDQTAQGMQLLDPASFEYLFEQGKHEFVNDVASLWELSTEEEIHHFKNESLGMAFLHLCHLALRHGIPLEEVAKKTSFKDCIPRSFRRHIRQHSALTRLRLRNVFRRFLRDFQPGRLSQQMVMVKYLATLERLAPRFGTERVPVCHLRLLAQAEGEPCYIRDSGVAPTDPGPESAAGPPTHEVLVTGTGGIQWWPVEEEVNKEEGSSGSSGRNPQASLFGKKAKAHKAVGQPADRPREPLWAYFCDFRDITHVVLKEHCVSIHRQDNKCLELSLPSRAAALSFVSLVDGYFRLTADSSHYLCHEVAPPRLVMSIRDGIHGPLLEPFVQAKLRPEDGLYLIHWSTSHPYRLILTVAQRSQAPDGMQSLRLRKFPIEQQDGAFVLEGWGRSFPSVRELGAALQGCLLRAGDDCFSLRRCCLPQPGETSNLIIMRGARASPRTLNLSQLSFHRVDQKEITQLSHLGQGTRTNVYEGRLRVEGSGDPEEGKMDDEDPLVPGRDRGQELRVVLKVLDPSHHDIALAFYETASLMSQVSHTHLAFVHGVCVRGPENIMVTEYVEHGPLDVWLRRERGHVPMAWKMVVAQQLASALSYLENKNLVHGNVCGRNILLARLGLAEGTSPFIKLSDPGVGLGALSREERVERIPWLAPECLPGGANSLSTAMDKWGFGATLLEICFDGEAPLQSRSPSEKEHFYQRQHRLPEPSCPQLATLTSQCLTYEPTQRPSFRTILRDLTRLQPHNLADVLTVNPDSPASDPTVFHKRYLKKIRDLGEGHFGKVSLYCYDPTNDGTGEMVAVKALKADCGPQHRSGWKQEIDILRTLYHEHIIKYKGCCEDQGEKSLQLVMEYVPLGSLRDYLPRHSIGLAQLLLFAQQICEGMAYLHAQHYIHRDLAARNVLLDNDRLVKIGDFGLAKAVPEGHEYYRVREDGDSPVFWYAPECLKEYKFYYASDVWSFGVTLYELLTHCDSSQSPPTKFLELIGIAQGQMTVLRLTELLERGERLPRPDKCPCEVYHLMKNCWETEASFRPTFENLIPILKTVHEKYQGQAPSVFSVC
Tyrosine-protein kinase JAK1, sequence (P23458 whole entry): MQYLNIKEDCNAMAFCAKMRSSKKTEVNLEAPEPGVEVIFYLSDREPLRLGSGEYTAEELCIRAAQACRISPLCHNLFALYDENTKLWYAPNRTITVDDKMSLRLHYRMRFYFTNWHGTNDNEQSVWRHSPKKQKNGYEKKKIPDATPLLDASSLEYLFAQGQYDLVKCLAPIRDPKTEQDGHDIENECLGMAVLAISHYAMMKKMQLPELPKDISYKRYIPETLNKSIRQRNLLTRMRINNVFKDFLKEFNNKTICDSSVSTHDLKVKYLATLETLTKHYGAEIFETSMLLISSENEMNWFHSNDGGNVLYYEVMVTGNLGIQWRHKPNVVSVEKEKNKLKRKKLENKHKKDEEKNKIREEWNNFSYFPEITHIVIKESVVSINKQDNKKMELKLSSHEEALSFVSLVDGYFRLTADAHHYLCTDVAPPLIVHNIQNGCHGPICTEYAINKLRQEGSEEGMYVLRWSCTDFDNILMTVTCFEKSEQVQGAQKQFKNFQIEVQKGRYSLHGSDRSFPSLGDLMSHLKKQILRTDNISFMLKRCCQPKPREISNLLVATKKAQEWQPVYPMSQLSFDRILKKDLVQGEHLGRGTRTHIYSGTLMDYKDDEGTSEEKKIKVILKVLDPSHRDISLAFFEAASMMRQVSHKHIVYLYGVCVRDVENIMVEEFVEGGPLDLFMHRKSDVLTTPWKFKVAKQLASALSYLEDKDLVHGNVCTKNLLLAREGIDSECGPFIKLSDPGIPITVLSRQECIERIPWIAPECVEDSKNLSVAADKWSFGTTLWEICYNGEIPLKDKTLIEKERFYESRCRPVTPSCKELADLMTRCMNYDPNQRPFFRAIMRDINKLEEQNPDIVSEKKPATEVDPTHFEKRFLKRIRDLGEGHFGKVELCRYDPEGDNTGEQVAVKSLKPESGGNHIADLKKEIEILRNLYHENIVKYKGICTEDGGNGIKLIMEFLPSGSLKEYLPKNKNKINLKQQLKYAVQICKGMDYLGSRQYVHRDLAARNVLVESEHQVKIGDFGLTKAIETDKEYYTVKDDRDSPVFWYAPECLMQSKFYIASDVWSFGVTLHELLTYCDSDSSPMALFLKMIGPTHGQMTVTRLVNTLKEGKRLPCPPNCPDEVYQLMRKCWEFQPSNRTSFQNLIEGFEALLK
Tyrosine-protein kinase JAK2, sequence (O60674 whole entry): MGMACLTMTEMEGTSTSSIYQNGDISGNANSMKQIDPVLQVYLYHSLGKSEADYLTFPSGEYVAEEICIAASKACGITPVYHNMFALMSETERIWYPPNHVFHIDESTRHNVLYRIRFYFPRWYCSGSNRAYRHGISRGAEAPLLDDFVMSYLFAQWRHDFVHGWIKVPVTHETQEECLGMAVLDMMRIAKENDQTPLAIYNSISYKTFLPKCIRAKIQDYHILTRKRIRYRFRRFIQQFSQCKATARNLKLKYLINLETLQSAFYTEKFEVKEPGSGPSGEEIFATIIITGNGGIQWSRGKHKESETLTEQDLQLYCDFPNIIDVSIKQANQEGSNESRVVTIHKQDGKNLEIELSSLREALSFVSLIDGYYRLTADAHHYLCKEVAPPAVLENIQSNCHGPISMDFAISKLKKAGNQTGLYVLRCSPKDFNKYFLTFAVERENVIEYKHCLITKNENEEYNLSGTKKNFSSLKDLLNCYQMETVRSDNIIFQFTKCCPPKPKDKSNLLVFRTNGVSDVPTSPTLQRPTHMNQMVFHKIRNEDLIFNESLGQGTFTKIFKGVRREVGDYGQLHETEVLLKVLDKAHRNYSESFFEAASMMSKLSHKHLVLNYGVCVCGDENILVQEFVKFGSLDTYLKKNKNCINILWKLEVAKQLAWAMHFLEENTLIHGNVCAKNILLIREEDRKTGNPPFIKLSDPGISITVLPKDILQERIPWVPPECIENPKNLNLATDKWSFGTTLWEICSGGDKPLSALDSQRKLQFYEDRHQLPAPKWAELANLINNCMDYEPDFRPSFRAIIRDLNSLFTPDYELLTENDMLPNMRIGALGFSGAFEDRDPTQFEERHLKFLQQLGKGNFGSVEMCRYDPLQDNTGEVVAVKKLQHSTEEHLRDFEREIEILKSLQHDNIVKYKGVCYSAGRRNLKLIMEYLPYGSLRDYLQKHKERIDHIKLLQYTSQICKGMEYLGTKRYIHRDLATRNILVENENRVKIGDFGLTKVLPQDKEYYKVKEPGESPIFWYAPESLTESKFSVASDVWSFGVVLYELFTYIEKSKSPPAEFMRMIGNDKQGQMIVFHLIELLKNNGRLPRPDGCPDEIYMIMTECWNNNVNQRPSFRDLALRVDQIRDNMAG
Cytochrome P450 2D6, sequence (P10635 whole entry): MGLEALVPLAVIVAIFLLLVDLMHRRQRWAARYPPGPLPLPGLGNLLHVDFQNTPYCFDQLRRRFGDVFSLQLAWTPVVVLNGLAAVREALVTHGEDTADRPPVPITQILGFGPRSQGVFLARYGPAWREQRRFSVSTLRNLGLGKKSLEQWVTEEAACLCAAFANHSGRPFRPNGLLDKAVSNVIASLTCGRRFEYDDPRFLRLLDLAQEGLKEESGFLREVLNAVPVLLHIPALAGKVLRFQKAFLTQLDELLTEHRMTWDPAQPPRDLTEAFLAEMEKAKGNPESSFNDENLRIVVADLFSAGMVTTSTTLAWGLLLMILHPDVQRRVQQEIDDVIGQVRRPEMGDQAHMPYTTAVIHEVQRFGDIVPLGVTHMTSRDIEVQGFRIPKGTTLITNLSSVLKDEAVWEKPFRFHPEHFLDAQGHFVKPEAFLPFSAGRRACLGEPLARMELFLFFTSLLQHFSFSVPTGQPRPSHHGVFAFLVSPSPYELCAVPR
Cytochrome P450 3A4, sequence (P08684 whole entry): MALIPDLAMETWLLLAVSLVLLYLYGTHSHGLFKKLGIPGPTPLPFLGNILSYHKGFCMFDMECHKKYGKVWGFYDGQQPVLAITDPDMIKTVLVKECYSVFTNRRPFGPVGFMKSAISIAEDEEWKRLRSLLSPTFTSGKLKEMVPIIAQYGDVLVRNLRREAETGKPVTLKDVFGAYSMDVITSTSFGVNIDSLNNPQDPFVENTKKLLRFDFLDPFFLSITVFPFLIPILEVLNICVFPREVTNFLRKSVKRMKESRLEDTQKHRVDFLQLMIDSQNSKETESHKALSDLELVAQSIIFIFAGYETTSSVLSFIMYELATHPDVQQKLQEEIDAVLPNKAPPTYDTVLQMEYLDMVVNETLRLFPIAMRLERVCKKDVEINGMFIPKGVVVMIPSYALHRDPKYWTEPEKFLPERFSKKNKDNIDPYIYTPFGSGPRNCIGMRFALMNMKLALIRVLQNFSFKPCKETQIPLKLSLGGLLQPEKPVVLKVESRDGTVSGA

One may read the half-life as the time in which the quantity being followed falls by half. Low values mean fast loss, high ones slow loss. Usually IC50 stands for the point on the concentration scale where inhibition reaches its midpoint. A word on the GI50: it is the concentration giving 50% growth inhibition. For `C1=C2COC/C=C/COCc3cc(ccc3OCCN3CCCC3)Nc3nccc(n3)C(=C1)S2` (mixture of isomers), the solubility kinetic in data set [1] came to 154 µg/mL. The results for the half-life in data set [2] and in [4] were 27 min and above 60 min, respectively. Also, the IC50 in data set [3] is 2900 nM; against Cytochrome P450 2D6, above 10000 nM; in [5] it was 7.3 nM; at Cytochrome P450 3A4, above 10000 nM; in data set [6], 7200 nM; in data set [7] it was 32 nM. The half-maximal inhibitory concentration (IC50) in data set [8] came out at 24 nM; in data set [9], 650 nM; in [10], 420 nM. The GI50 was determined as 55 nM in the data set on BaF3 and 200 nM in the data set on HL-60.
As for `C1=C/COCc2cc(ccc2OCCN2CCCC2)Nc2nccc(n2)-c2ccc(o2)COC/1` (mixture of isomers), the results for the Ratio IC50 in data set [11], in data set [12] and in data set [14] were 152, 93 and 58, respectively. For the same compound, the inhibition entry in the data set on Mus musculus [13] is “Dose-dependent effect”.
For `C1=C/COCc2cc(ccc2OCCN2CCCC2)Nc2nccc(n2)-c2coc(c2)COC/1` (mixture of isomers), the Ratio IC50 is above 149 in data set [11], 131 in [12] and 45 in [14]. Besides, the solubility kinetic in data set [1] was above 250 µg/mL. Also, the half-life in [2] is 18 min; in [4] it was above 60 min. Further, the IC50 in data set [3] was above 10000 nM; on Cytochrome P450 2D6, above 10000 nM; in data set [5], 67 nM; at Cytochrome P450 3A4 it was above 10000 nM; in data set [7], 120 nM; in [8] it was 48 nM. The values for the IC50 in [9] and in [10] were 8800 nM and 3000 nM, respectively. Besides, in the data set with HL-60, the GI50 was 710 nM.
As for `CN1C/C=C/COCC2CCCN(C2)c2ccnc(n2)Nc2cccc(c2)C1` (mixture of isomers), the IC50 in [3], in data set [5], in data set [7], in data set [8], in data set [9] and in data set [10] was above 10000 nM in each case.
As to `CN1C/C=C/COCC2=CC=C(S2)c2ccnc(n2)Nc2ccc(OCCN3CCCC3)c(c2)C1` (mixture of isomers), the IC50 in data set [3] was 710 nM; in data set [5], 90 nM; in data set [7] it was 41 nM; in [8], 12 nM; in [9], above 10000 nM; in data set [10], 200 nM.
Regarding `C1=C/COCc2cc(ccc2OCCN2CCCC2)Nc2nccc(n2)-c2csc(c2)COC/1` (mixture of isomers), the Ratio IC50 in data set [11] was determined as 400; in data set [12] it was 40; in [14], 88. The solubility kinetic in data set [1] came out at 218 µg/mL. Moreover, the half-life in data set [2] is 25 min; in data set [4], above 60 min. The IC50 is 6800 nM in data set [3]; 17 nM in data set [5]; 47 nM in [7]; 45 nM in data set [8]; 680 nM in [9]; 1500 nM in data set [10]. The results for the GI50 in the data set with BaF3 and with HL-60 were 80 nM and 640 nM, respectively.
Regarding `C1=C/COCc2cc(ccc2OCCN2CCCC2)Nc2nccc(n2)-c2ccnc(c2)OCC/1` (mixture of isomers), the IC50 in data set [3] stood at 270 nM; in data set [5], 18 nM; in data set [7] it was 30 nM; in data set [8], 31 nM; in data set [9] it was 1400 nM; in data set [10], 970 nM.
For the compound `C1=C/COCc2cc(ccc2OCCN2CCCC2)Nc2nccc(n2)-c2ccc(s2)COC/1` (mixture of isomers), the Ratio IC50 in data set [11] came out at 397; in data set [12], 89; in data set [14], 57.
`CN1C/C=C/COCC2=CC=C(O2)c2ccnc(n2)Nc2cccc(c2)C1` (mixture of isomers): the IC50 in data set [3] is 320 nM; in data set [5], 820 nM; in data set [7], 1500 nM; in data set [8], 770 nM; in [9], above 10000 nM; in data set [10] it was 1800 nM.
For orientation: inhibition in vivo means the drop in the measured response relative to a control, in per cent. Turning to `C[C@@H]1C[C@H]2[C@@H]3CCC4=CC(=O)C=C[C@]4(C)[C@@]3(F)[C@@H](O)C[C@]2(C)[C@@]1(O)C(=O)CO` [DEXAMETHASONE], in the data set with Mus musculus [15], the inhibition in vivo at 0.1 mg/kg came to 63%.
Turning to `C1=C/COCc2cc(ccc2OCCN2CCCC2)Nc2nccc(n2)-c2cccc(c2)COC/1` [PACRITINIB], in data set [16], the solubility thermodynamic came out at 150 µg/mL (≈ 317 µM).
